Experimental data from ChEMBL document CHEMBL1138270, “Antimycobacterial activities of novel 1-(cyclopropyl/tert-butyl/4-fluorophenyl)-1,4-dihydro- 6-nitro-4-oxo-7-(substituted secondary amino)-1,8-naphthyridine-3-carboxylic acid” (J Med Chem, 2007).
Values after ≈ are worked out from the molar mass of the structure shown.

Assays:
[1] = system: Mus musculus; assay: Toxicity in C57BL/6 mouse at 500 mg/kg; assay type: organism-based; parameters: dose 500 mg/kg; settings: in vivo
Outline: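 Maximum tolerated dose study in female C57BL/6 mice: single escalating doses of 100, 300 and 500 mg/kg, 3 mice/dose.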

[2] = system: Mycobacterium tuberculosis; assay: Antimycobacterial activity against Mycobacterium tuberculosis H37Rv by agar dilution method; assay type: functional
Outline: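 MIC was determined by agar dilution, in duplicate.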

[3] = system: Mus musculus; assay: Phototoxicity in Swiss Albino mouse assessed as ear erythema at 140 mg/kg, po after 24 hrs of irradiation; assay type: organism-based; parameters: dose 140 mg/kg, route oral; settings: in vivo
[4] = system: Vero; assay: Cytotoxicity against Vero cells after 72 hrs by MTT assay; assay type: cell-based; settings: Chlorocebus sabaeus
Outline: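 Vero cells were exposed to serially diluted compound up to 62.5 µg/mL for 72 h. Viability was read by cellular conversion of MTT to formazan (CellTiter 96 non-radioactive proliferation assay), and IC50 was derived.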

[5] = system: Mycolicibacterium smegmatis; assay: Antimicrobial activity against Mycobacterium smegmatis by agar dilution method; assay type: functional
Outline: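 Agar dilution against M. smegmatis ATCC 14468; MIC determined in duplicate.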

[6] = system: Mus musculus; assay: Phototoxicity in Swiss Albino mouse assessed as ear thickness at 140 mg/kg, po after 48 hrs of irradiation; assay type: organism-based; parameters: dose 140 mg/kg, route oral; settings: in vivo
Outline: (§1)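 Female Swiss albino mice (~2 months, 20-25 g) were fasted ≥18 h and given 140 mg/kg orally by gavage; controls received 0.5% Na-CMC vehicle at 10 mL/kg. UVA started right after dosing, 4 h (~18 J/cm2). Ear thickness was measured before dosing and at 4, ~24, 48, 72 and 96 h, reported as mean of left and right ears ± SEM.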

[7] = system: Mus musculus; assay: Phototoxicity in Swiss Albino mouse assessed as ear erythema at 140 mg/kg, po after 96 hrs of irradiation; assay type: organism-based; parameters: dose 140 mg/kg, route oral; settings: in vivo
[8] = system: Mus musculus; assay: Phototoxicity in UV light irradiated Swiss Albino mouse assessed as ear thickness at 140 mg/kg, po; assay type: organism-based; parameters: dose 140 mg/kg, route oral; settings: in vivo; outline: as §1
[9] = system: Mus musculus; assay: Phototoxicity in Swiss Albino mouse assessed as ear erythema at 140 mg/kg, po after 4 hrs of irradiation; assay type: organism-based; parameters: dose 140 mg/kg, route oral; settings: in vivo
[10] = system: Mus musculus; assay: Phototoxicity in Swiss Albino mouse assessed as ear thickness at 140 mg/kg, po after 24 hrs of irradiation; assay type: organism-based; parameters: dose 140 mg/kg, route oral; settings: in vivo; outline: as §1
[11] = system: Mus musculus; assay: Phototoxicity in Swiss Albino mouse assessed as ear thickness at 140 mg/kg, po after 72 hrs of irradiation; assay type: organism-based; parameters: dose 140 mg/kg, route oral; settings: in vivo; outline: as §1
[12] = system: Mus musculus; assay: Phototoxicity in Swiss Albino mouse assessed as ear thickness at 140 mg/kg, po after 4 hrs of irradiation; assay type: organism-based; parameters: dose 140 mg/kg, route oral; settings: in vivo; outline: as §1
[13] = system: Mycobacterium tuberculosis; assay: Antimycobacterial activity against Mycobacterium tuberculosis ATCC 35801 infected CD1 mouse assessed as spleen bacterial count at 50 mg/kg, ip after 35 days post infection; assay type: functional; settings: route intraperitoneal
Outline: (§2)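 CD-1 mice were infected intravenously via the caudal vein with about 10⁷ viable M. tuberculosis ATCC 35801. Intraperitoneal treatment began 10 days after inoculation and ran for 10 days. At 35 days post-infection, spleens and right lungs were homogenized, serially diluted 10-fold and plated on 7H10 agar at 37 °C in ambient air for 4 weeks. Counts were compared with vehicle-treated controls and given as log CFU ± SEM.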

[14] = Inhibition of Mycobacterium smegmatis DNA gyrase supercoiling activity; parameters: species or system Mycolicibacterium smegmatis
Outline: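 Gyrase purified from M. smegmatis was preincubated with compound in DMSO (5% DMSO in reaction). 400 ng relaxed pUC18 was added in 35 mM Tris-HCl pH 7.5, 5 mM MgCl2, 25 mM K-glutamate, 2 mM spermidine, 2 mM ATP, BSA, tRNA and 5% glycerol, 1 h at 37 °C. Samples were heat-inactivated, run on 1% agarose in TAE, and ethidium-stained; IC50 was derived.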

[15] = system: Mus musculus; assay: Phototoxicity in Swiss Albino mouse assessed as ear erythema at 140 mg/kg, po after 48 hrs of irradiation; assay type: organism-based; parameters: dose 140 mg/kg, route oral; settings: in vivo
[16] = system: Mus musculus; assay: Phototoxicity in Swiss Albino mouse assessed as ear thickness at 140 mg/kg, po after 96 hrs of irradiation; assay type: organism-based; parameters: dose 140 mg/kg, route oral; settings: in vivo; outline: as §1
[17] = system: Mus musculus; assay: Phototoxicity in Swiss Albino mouse assessed as ear erythema at 140 mg/kg, po after 72 hrs of irradiation; assay type: organism-based; parameters: dose 140 mg/kg, route oral; settings: in vivo
[18] = system: Mus musculus; assay: Phototoxicity in UV light irradiated Swiss Albino mouse assessed ear erythema at 140 mg/kg, po; assay type: organism-based; parameters: dose 140 mg/kg, route oral; settings: in vivo
[19] = system: Mycobacterium tuberculosis; assay: Antimycobacterial activity against Mycobacterium tuberculosis ATCC 35801 infected CD1 mouse assessed as lung bacterial count at 50 mg/kg, ip after 35 days post infection; assay type: functional; settings: route intraperitoneal; outline: as §2

Row | SMILES | Activity [1] | MIC [2] [µM] | Activity [3] | IC50 [4] [µM] | MIC [5] [µM] | Activity [6] [mm] | Activity [7] | Activity [8] [mm] | Activity [9] | Activity [10] [mm] | Activity [11] [mm] | Activity [12] [mm] | Log10 cfu [13] | IC50 [14] [µM] | Activity [15] | Activity [16] [mm] | Activity [17] | Activity [18] | Log10 cfu [19]
1 | CC1(C)COCN1c1nc2c(cc1[N+](=O)[O-])c(=O)c(C(=O)O)cn2C(C)(C)C | Non-toxic | 0.1 (≈ 0.039 µg/mL) | Non-toxic | > 160 | 3.99 (≈ 1.56 µg/mL) | 0.29 | Toxic | 0.24 | Non-toxic | 0.26 | 0.3 | 0.28 | 5.13 | 256 | Toxic | 0.3 | Toxic | Non-toxic | 5.6
2 | CN1CCN(c2nc3c(cc2[N+](=O)[O-])c(=O)c(C(=O)O)cn3-c2ccc(F)cc2)CC1c1ccccc1 (stereo not drawn) |  | 0.77 (≈ 0.388 µg/mL) |  | 124 | 3.09 (≈ 1.56 µg/mL) |  |  |  |  |  |  |  |  | 99.3 |  |  |  |  | 
3 | CCn1cc(C(=O)O)c(=O)c2cc(F)c(N3CCNC(C)C3)c(F)c21 (stereo not drawn) [LOMEFLOXACIN] |  |  | Toxic |  |  | 0.53 | Toxic | 0.31 | Toxic | 0.48 | 0.64 | 0.4 |  |  | Toxic | 0.6 | Toxic | Toxic | 
4 | CC1CN(c2nc3c(cc2[N+](=O)[O-])c(=O)c(C(=O)O)cn3-c2ccc(F)cc2)CC(C)O1 (stereo not drawn) |  | 0.43 (≈ 0.19 µg/mL) | Non-toxic | 141 | 1.79 (≈ 0.792 µg/mL) | 0.27 | Non-toxic | 0.26 | Non-toxic | 0.28 | 0.3 | 0.25 |  | 226 | Non-toxic | 0.3 | Non-toxic | Non-toxic | 
5 | O=C(O)c1cn2c(n1)CN(c1nc3c(cc1[N+](=O)[O-])c(=O)c(C(=O)O)cn3-c1ccc(F)cc1)CC2 |  | 0.38 (≈ 0.188 µg/mL) | Toxic | > 126 | 1.58 (≈ 0.781 µg/mL) | 0.32 | Non-toxic | 0.27 | Toxic | 0.33 | 0.33 | 0.32 |  | > 202 | Non-toxic | 0.33 | Non-toxic | Non-toxic | 
6 | O=C(O)c1cn(C2CC2)c2cc(N3CCNCC3)c(F)cc2c1=O [CIPROFLOXACIN] |  |  |  |  |  |  |  |  |  |  |  |  |  | 15.1 |  |  |  |  | 
